MEKK2 WT-MEK5 = modulators of MEK5 binding to wildtype MEKK2, primary screen, biochemical, multiplex bead flow cytometry, Alexa488-MEK5; Mitogen-activated protein kinase kinase kinase 2 (Homo sapiens), Q9Y2U5; binding response (% of control), % at 10 µM; 290,000 compounds, 1.1% hits; AID 1531, 2009; Alexa488-MEK5 binding to MEKK2 WT; actives lie on both sides; in the data active = binding response below about 67% or above about 130%
Apaf1 inhib = inhibitors of human Apaf-1 apoptosome, primary screen, biochemical, DEVD-Rh110 fluorescence, uHTS. Apoptotic protease-activating factor 1 (Homo sapiens), O14727. reconstituted apoptosome caspase-3 activity. inhibition, % at 20 µM. 330,000 compounds, 0.71% hits. AID 489030, 2010; active = inhibition of at least 40% at 20 µM;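 also: plate controls were DMSO wells for no effect and DEVD-CHO caspase inhibitor wells for full effect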
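System: reconstituted apoptosome with Apaf-1, cytochrome c, caspase-9, procaspase-3, dATP; Signal: Rh110 fluorescence intensity; Schedule: 30 min compound preincubation, 50 min activation, room temperature; Reagent: cytochrome c trigger plus (Z-DEVD)2-Rh110 caspase-3 substrate.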
MEKK3 PB1 HTS = modulators of MEKK3-MEK5 PB1 binding, primary screen, biochemical, wildtype MEKK3, multiplex bead flow cytometry, Alexa488-MEK5; Mitogen-activated protein kinase kinase kinase 3 (Homo sapiens), Q99759; bead-based flow cytometry, Alexa488-MEK5 binding to MEKK3; actives lie on both sides; 0 = blocked by unlabeled MEK5, 100 = vehicle; binding response (% of control), % at 10 µM; 290,000 compounds, 1.4% hits;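 active = binding response more than 3 SD above or below the average of its plate-row segment, actives on both sides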;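 also: Alexa488 bead fluorescence after subtracting the streptavidin-only scavenger bead signal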
UCH37 DUB inh = inhibitors of human UCH37 deubiquitinase, primary screen, biochemical, Ub-AMC cleavage, fluorescence; 330,000 compounds, 0.33% hits; purified proteasome/UCH37; Ubiquitin carboxyl-terminal hydrolase isozyme L5 (Homo sapiens), Q9Y5K5; inhibition, % (concentration not given with the values); AID 588478, 2011;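 active = mean inhibition over replicate wells above about 20%, limit read from the data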;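 also: 0% = compound-free wells with enzyme and 100% = wells lacking proteasome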
Target sequence (Q9Y5K5 whole entry, looked up): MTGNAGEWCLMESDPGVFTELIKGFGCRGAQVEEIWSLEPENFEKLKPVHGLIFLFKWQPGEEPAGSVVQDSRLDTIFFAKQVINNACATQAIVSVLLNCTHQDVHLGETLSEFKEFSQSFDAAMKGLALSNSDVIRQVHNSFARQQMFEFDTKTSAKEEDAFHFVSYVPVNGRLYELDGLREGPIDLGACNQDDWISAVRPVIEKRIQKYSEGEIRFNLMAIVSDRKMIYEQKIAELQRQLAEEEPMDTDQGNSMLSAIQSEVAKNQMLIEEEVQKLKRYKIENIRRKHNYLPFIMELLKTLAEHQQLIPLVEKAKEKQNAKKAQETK
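Material: Human UCH37 enzyme supplied as purified proteasome complex | Schedule: 30 min compound-proteasome preincubation then 25 min substrate reaction, room temperature | Detection: AMC fluorescence from Ub-AMC cleavage, excitation 355 nm, emission 460 nm | Benchmarks: Wells without proteasome as full block, compound-free enzyme plus substrate as uninhibited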
MEKK2mut PB1 HTS = MEK5 binding signal on mutant MEKK2 PB1, primary screen, biochemical, multiplex bead flow cytometry, Alexa488-MEK5. Alexa488-MEK5 binding to MEKK2 mutant. percent response, % at 10 µM. 290,000 compounds, 0.35% hits. AID 1530, 2009; in the data active = percent response above about 24%, passing the limit was not always enough
UBC13 inh = UBC13 polyubiquitin chain formation inhibitors, primary screen, biochemical, TR-FRET, uHTS; 330,000 compounds, 0.47% hits; AID 485273, 2010; Ubiquitin-conjugating enzyme E2 N (Homo sapiens), P61088; inhibition, % at 20 µM; in the data active = inhibition above about 45%, passing the limit was not always enough
Target sequence (P61088 whole entry, looked up): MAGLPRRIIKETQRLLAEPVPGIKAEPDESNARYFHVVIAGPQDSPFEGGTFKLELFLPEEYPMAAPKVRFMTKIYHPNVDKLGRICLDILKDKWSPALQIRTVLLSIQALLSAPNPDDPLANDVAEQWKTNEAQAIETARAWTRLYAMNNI
An asterisk follows results filed as active; . = no result given; [ ] = dose if it differs, or a comment. A selection: hits, their analogues and other compounds. The true share with any hit is near 3%.

SMILES	MEKK2 WT-MEK5	Apaf1 inhib	MEKK3 PB1 HTS	UCH37 DUB inh	MEKK2mut PB1 HTS	UBC13 inh
OC(COc1cccc2ccccc12)CN1CCN(c2ccccc2)CC1 (centres undefined)	111	24	103	3	5	6
COC(=O)NCC(c1cccnc1)N1CCOCC1 (centres undefined)	100	-4	107	2	0	1
COc1ccc(CNCc2cc(Cl)ccc2O)cc1	.	5	.	0	.	17
COc1ccc(S(=O)(=O)N2CCN(Cc3cc(OC)c(OC)c(OC)c3)CC2)cc1	102	-12	102	1	-1	5
CN1c2ccccc2C(O)=C(C(=S)Nc2ccccc2)S1(=O)=O	113	6	118	16	4	-7
CCOCC(O)CSCc1ccc(Cl)cc1 (centres undefined)	96	8	97	3	-6	-8
Cn1ncc2c(NNC(=O)C3CCCCC3)ncnc21	100	-7	104	0	0	-12
COc1cccc2cc(C(=O)C3=C(O)C(=O)N(c4cc(C)on4)C3c3cccs3)oc12 (centres undefined)	-11*	-2	100	1	2	-1
CC1CCCN(CC(=O)Nc2ccc(S(=O)(=O)N3CCCC3)cc2)C1 (centres undefined)	103	7	102	2	-1	-6
O=C(NC(=S)Nn1cnc2c(cnn2-c2ccccc2)c1=O)c1ccc(Oc2ccccc2)cc1	99	41*	103	5	-1	-12
Cc1cc(N2C(=O)C3C4C=CC(C4)C3C2=O)no1 (centres undefined)	101	2	101	2	-1	2
COc1ccc(NC(=S)Nc2cccc3ccccc23)cc1OC	105	83*	100	2	4	-42
CCOC(=O)N1CCC(NC(=O)c2ccc3c(c2)sc2nc(-c4ccc(OC)cc4)cn23)CC1	.	44*	.	-6	.	9
CC(CCC(C)C)=NNS(=O)(=O)c1ccc(C)c([N+](=O)[O-])c1	.	.	.	4	.	.
CCOC(=O)[C@H]1[C@H]2COc3ccc(C)cc3[C@@H]2N2C(=O)c3ccc(F)cc3NC(=O)[C@@]12C	.	5	.	-2	.	-15
Cc1c(C=O)c(Cl)n(C)c(=O)c1C#N	89	97*	82	21*	-5	-22
COc1ccc(NC(=O)C(=O)NCCC2CCCCN2S(=O)(=O)c2cccs2)cc1 (centres undefined)	.	8	.	3	.	4
O=C(O)/C=C/C(=O)Nc1ccc(OC(F)(F)F)cc1	-3.0*	-18	105	3	2	16
COC(=O)c1ccccc1NC(=O)c1cc(-c2cccs2)on1	100	-21	107	1	2	13
NS(=O)(=O)c1ccc(CCNC(=O)c2ccc3ccccc3n2)cc1	-3.0*	6	99	-2	5	-7
CCC1=C[C@H]2CN(C1)Cc1c([nH]c3ccccc13)[C@@](C(=O)OC)(c1cc3c(cc1OC)N(C)[C@H]1[C@@](O)(C(=O)OC)[C@H](OC(C)=O)[C@]4(CC)C=CCN5CC[C@]31[C@@H]54)C2	183*	.	111	.	32*	.
COc1cc(OC)c(C=Nn2c(C3CCCCC3)n[nH]c2=S)c(OC)c1	.	.	.	5	.	.
c1ccc(CCN2CN=C(Nc3nc4ccccc4s3)NC2)cc1	113	-4	110	4	3	13
O=C(O)CN1C(=O)/C(=C\c2cc(Br)ccc2OCc2ccc(Cl)cc2)SC1=S	102	.	101	23*	-1	.
O=C(NC1CC1)C1=C[C@@H](C2CC2)C[C@@H](OCCCCO)O1	100	-2	106	23*	1	3
SMILES	MEKK2 WT-MEK5	Apaf1 inhib	MEKK3 PB1 HTS	UCH37 DUB inh	MEKK2mut PB1 HTS	UBC13 inh
CCN(CC)S(=O)(=O)c1cc(OC)c(Cl)cc1OC	100	-2	103	3	3	4
C[C@]12C=CC(=O)C=C1CC[C@@H]1C2=CC[C@]2(C)[C@@H](C(=O)CN3CCN(c4cc(N5CCCC5)nc(N5CCCC5)n4)CC3)CC[C@@H]12	117	87*	107	11	5	-22
Cc1[nH][nH]c(=O)c1C(c1cc2c(cc1Br)OCO2)c1c(C)[nH][nH]c1=O	23*	4	103	3	36	-9
CCCc1cc(=O)[nH]c(SCCOc2ccc(OCC)cc2)n1	106	11	99	6	2	-8
C=CCNC(=S)NNC(=O)C(CCC(C)C)CC(C)(C)O (centres undefined)	108	2	107	31*	8	-3
CN(C)CCN(C(=O)c1ccc(C(=O)c2ccccc2)cc1)c1nc2cc3c(cc2s1)OCO3	140*	20	106	2	22	5
O=S(=O)(c1ccccc1)N1N=C(c2ccc(Br)cc2)CC1c1ccco1 (centres undefined)	17*	7	102	1	17	-4
COC(=O)c1c(C)nc(C)c(C(=O)OC)c1-c1cccs1	93	-12	87	1	64*	14
COc1ccc(CC2=CC(=O)c3ccccc3C2=O)cc1	108	50*	104	-18	6	-27
COc1ccc(C)c2sc(N(CCN(C)C)C(=O)c3ccc4ccccc4c3)nc12	145*	28	105	6	24*	18
COc1cccc2c1C(=O)c1c(O)c3c(c(O)c1C2=O)C[C@@](O)(C(=O)CO)C[C@@H]3O[C@H]1C[C@H](N)[C@@H](O)[C@H](C)O1	7.0*	56*	99	2	11	-161
Cc1ccc2nc3c(cc(C(=O)NC4CCCC4)c(=N)n3CCCn3ccnc3)c(=O)n2c1	88	-9	98	-182	-14	2
Oc1ccccc1-c1cc(-c2ccco2)[nH]n1	96	10	103	4	-1	-7
Cc1c(C)n(C)c2ccc(C(=O)NCCCN3CCCCC3)cc12	154*	16	102	2	25*	16
O=C(CSc1nc2cc(S(=O)(=O)N3CCOCC3)ccc2o1)Nc1c(F)cccc1F	94	2	99	8	-9	-14
O=[N+]([O-])/C=C/c1cn(Cc2ccc(Cl)cc2)c2ccccc12	2.0*	6	99	20*	1	13
COCCCn1c(O)c(/C=C2\N=C(C#N)C(=Nc3ccc(C)cc3)O2)sc1=S	33*[inhibitor]	4	83	.	-23	-2
